Test results taken from article PMC9476936 (ACS Pharmacology & Translational Science, 2021).
Read-outs that look alike come from different tables or passages of the source.

Legend:
[1] = system: ABCB1; settings: cited from earlier work
[2] = molecular target: T1, human ABCB1 (Homo sapiens, UniProt P08183); format: biochemical; settings: 2 μM BPD, 690 nm
[3] = molecular target: T1, human ABCB1; format: biochemical
[4] = molecular target: T1, human ABCB1; format: biochemical; remark: listed apart in the source
[5] = molecular target: T1, human ABCB1; format: biochemical; remark: listed apart in the source
[6] = molecular target: T2, human ABCG2 (Homo sapiens, UniProt Q9UNQ0); format: biochemical
T2 sequence (Q9UNQ0 1-655): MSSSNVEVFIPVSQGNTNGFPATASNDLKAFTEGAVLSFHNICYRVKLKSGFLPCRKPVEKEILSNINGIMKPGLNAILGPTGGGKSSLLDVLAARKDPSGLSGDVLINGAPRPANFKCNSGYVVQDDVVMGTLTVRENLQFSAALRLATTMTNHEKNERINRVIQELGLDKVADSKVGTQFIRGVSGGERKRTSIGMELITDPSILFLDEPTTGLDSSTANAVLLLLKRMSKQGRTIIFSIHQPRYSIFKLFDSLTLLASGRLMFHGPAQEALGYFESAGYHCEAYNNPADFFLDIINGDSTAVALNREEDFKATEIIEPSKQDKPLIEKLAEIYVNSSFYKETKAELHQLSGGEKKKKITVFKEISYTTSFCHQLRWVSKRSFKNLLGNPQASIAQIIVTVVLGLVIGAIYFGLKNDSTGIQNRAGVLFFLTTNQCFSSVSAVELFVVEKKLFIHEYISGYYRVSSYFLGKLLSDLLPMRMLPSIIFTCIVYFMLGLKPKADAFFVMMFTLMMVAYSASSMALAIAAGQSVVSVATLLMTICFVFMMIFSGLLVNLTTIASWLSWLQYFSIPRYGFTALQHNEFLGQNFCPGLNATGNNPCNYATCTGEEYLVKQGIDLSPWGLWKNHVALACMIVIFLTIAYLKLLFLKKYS
Method in brief: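 Human ABCG2 (N-terminal His10) vesicles from baculovirus-infected High Five cells; 35 μg protein/50 μL in MES-Tris pH 6.8 buffer with 2 mM DTT. Photosensitizer (0–20 μM) added at 37 °C for 3 min, then 690 nm light (0–5 J/cm2, 50 mW/cm2). Fixed 0.5 J/cm2 for the dose series; fixed 2 μM for the fluence series. Denatured at 37 °C for 20 min, 7% Tris-acetate gel, 10 μg/lane, colloidal blue stain, densitometry.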

[7] = molecular target: T2, human ABCG2; assay: Vanadate; format: biochemical; settings: read-out: IC50 for ATPase activity of ABCG2; light activation (+hv) 690 nm, 0.05 J/cm2, 50 mW/cm2; membrane vesicles
[8] = 2 μM BPD, light fluence increased from 0 to 5 J/cm2
[9] = BPD 20 μM + light 690 nm, 5 J/cm2, 50 mW/cm2

T1 sequence (P08183 whole entry): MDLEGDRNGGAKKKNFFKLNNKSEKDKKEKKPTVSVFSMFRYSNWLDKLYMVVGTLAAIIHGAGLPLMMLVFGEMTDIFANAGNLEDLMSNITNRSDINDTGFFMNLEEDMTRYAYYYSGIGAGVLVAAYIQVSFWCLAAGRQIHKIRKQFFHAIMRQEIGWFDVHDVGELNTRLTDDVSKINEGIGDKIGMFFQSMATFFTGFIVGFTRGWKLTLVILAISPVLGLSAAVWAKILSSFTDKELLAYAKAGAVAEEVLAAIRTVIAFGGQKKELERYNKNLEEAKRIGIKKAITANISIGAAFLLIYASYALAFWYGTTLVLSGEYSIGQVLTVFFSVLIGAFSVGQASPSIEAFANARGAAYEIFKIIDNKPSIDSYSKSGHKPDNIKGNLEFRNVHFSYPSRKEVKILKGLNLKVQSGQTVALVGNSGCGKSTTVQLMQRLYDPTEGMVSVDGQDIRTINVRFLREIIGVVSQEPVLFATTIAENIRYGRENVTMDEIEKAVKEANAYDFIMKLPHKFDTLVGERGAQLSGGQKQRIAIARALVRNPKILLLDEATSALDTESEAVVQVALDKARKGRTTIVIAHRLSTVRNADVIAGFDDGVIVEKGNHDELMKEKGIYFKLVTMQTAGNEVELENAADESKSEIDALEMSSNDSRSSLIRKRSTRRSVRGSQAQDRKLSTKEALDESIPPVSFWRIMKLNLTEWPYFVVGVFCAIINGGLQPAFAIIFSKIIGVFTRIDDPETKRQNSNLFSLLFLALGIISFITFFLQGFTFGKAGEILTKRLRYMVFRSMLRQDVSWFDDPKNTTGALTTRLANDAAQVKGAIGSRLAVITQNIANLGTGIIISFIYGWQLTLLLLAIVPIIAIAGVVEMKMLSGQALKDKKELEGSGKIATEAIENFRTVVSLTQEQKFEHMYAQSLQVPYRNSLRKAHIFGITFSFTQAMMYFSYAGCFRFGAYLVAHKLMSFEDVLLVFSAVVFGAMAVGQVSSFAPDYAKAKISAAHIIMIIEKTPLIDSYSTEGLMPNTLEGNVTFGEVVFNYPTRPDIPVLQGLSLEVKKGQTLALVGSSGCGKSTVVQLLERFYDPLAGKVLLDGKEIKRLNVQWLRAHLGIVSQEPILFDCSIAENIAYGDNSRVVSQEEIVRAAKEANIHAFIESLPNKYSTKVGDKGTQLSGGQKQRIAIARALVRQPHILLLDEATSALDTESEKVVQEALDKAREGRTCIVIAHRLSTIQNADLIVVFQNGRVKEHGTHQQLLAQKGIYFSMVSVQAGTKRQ

In the case of `O[C@@H](COc1cccc2ncccc12)CN1CCN([C@@H]2c3ccccc3[C@@H]3[C@H](c4ccccc42)C3(F)F)CC1` [zosuquidar], the “concentrations inhibiting both drug transport and ATPase activity of ABCB1” value [1] is listed as “sub-micromolar concentrations”.

For `COc1cc2c(cc1OC)CN(CCc1ccc(NC(=O)c3cc(OC)c(OC)cc3NC(=O)c3cnc4ccccc4c3)cc1)CC2` [tariquidar], the “concentrations inhibiting both drug transport and ATPase activity of ABCB1” value [1] is given as “sub-micromolar concentrations”.

For `COc1cc2c(cc1OC)CN(CCc1ccc(NC(=O)c3cccc4c(=O)c5cccc(OC)c5[nH]c34)cc1)CC2` [elacridar], the “concentrations inhibiting both drug transport and ATPase activity of ABCB1” value [1] is given as “sub-micromolar concentrations”.

In the case of benzoporphyrin derivative [BPD], the “disappearance of protein band corresponding to monomeric ABCB1 in nanodiscs” value ([2]; 50 mW/cm2, 0.5 J/cm2) is reported as 49.0 ± 2.6%, the “disappearance of protein band corresponding to monomeric ABCB1 in nanodiscs” value ([2]; 50 mW/cm2, 5 J/cm2) is reported as 88.0 ± 3.5% and the “reduction of monomeric ABCB1 band intensity” value [3, 8] is reported as 9.1 fold. The “BPD concentration at which ABCB1 aggregation bands became evident” value ([3]; 0.5 J/cm2, 690 nm) was “higher than 0.5 μM”, the “band corresponding to monomeric ABCB1” value [3, 9] was “disappeared” and the “intensity of protein band of monomeric (non-aggregated) ABCB1” value ([3]; BPD alone 20 μM, no light) was “did not alter”. The “further reduction of ATPase activity of ABCB1 by light activation” value ([4]; +hv 690 nm, 0.05 J/cm2, 50 mW/cm2 versus −hv, stated jointly for ABCB1 and ABCG2) was “up to 12 fold”, the IC50 ([4]; read-out: IC50 for ATPase activity of ABCB1, light activation (+hv) 690 nm, 0.05 J/cm2, 50 mW/cm2, membrane vesicles) was 700 ± 100 nM and the “reduction of ATPase activity of ABCB1 in nanodiscs” value ([5]; absence of light activation) was 51.7 ± 5.3%. For the same compound, the “reduction of ATPase activity of ABCB1 in nanodiscs” value ([5]; light activation 690 nm, 0.05 J/cm2, 50 mW/cm2) was 97.3 ± 1.3%, the “reduction of monomeric ABCG2 band intensity” value [6, 8] was 5.4 fold and the “BPD concentration at which ABCG2 aggregation bands became evident” value ([6]; 0.5 J/cm2, 690 nm) was “higher than 0.5 μM”. The “band corresponding to monomeric ABCG2” value [6, 9] was “disappeared”, the “intensity of protein band of monomeric (non-aggregated) ABCG2” value ([6]; BPD alone 20 μM, no light) was “did not alter” and the IC50 [7] was 800 ± 100 nM.
